Converted amounts (≈) assume the structure as drawn.
Legend:
Format in all cases: functional, cell-based
Details in all cases: Homo sapiens
[1] = tested on: A498; assay: Cytotoxicity against A498 Tumor cell line in SRB Cell viability test
Summary of the method: (§1)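 Human tumor cell lines exposed to (pro)drug for 5 days; growth measured by microculture sulforhodamine B assay. ID50 = concentration giving 50% growth inhibition versus untreated control cultures, reported in ng/mL. Experiments run in quadruplicate and results averaged.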

[2] = tested on: EVSA-T; assay: Cytotoxicity against EVSA-T Tumor cell line in SRB Cell viability test; summary of the method: as §1
[3] = tested on: NCI-H226; assay: Cytotoxicity against H226 Tumor cell line in SRB Cell viability test; summary of the method: as §1
[4] = tested on: IGROV-1; assay: Cytotoxicity against IGROV Tumor cell line in SRB Cell viability test; summary of the method: as §1
[5] = tested on: M19-MEL; assay: Cytotoxicity against M19 Tumor cell line in SRB Cell viability test; summary of the method: as §1
[6] = tested on: MCF7; assay: Cytotoxicity against MCF-7 Tumor cell line in SRB Cell viability test; summary of the method: as §1
[7] = tested on: WiDr; assay: Cytotoxicity against WIDR Tumor cell line in SRB Cell viability test; summary of the method: as §1

Compound	IC50 [1]	IC50 [2]	IC50 [3]	IC50 [4]	IC50 [5]	IC50 [6]	IC50 [7]
CC(=O)O[C@H]1C(=O)[C@@]2(C)[C@H]([C@H](OC(=O)c3ccccc3)[C@]3(O)CC(OC(=O)[C@H](OC(=O)OCc4ccc(NC(=O)[C@H](CCCCN)NC(=O)[C@H](CC(C)C)NC(=O)[C@H](N)C(C)C)cc4)C(NC(=O)c4ccccc4)c4ccccc4)C(C)=C1C3(C)C)[C@]1(OC(C)=O)CO[C@@H]1C[C@@H]2O.Cl.Cl (stereo not given in full)	> 0.06 µg/mL	0.0093 µg/mL	0.016 µg/mL	0.027 µg/mL	0.02 µg/mL	0.0092 µg/mL	0.011 µg/mL
CC(=O)O[C@H]1C(=O)[C@@]2(C)[C@H]([C@H](OC(=O)c3ccccc3)[C@]3(O)CC(OC(=O)[C@H](OC(=O)N(C)CCN(C)C(=O)[C@H](CCCCN)NC(=O)[C@H](CC(C)C)NC(=O)[C@H](N)C(C)C)C(NC(=O)c4ccccc4)c4ccccc4)C(C)=C1C3(C)C)[C@]1(OC(C)=O)CO[C@@H]1C[C@@H]2O.Cl.Cl (stereo not given in full)	0.045 µg/mL	0.0052 µg/mL	0.025 µg/mL	0.026 µg/mL	0.024 µg/mL	0.0069 µg/mL	0.011 µg/mL
CC(=O)O[C@H]1C(=O)[C@@]2(C)[C@H]([C@H](OC(=O)c3ccccc3)[C@]3(O)CC(OC(=O)[C@H](OC(=O)N(C)CCN(C)C(=O)[C@H](CCCCN)NC(=O)[C@H](Cc4ccccc4)NC(=O)[C@@H](C)N)C(NC(=O)c4ccccc4)c4ccccc4)C(C)=C1C3(C)C)[C@]1(OC(C)=O)CO[C@@H]1C[C@@H]2O.Cl.Cl (stereo not given in full)	0.038 µg/mL	0.0072 µg/mL	0.021 µg/mL	0.011 µg/mL	0.017 µg/mL	0.0066 µg/mL	0.01 µg/mL
CC(=O)O[C@H]1C(=O)[C@@]2(C)[C@H]([C@H](OC(=O)c3ccccc3)[C@]3(O)CC(OC(=O)[C@H](OC(=O)NCCNC(=O)[C@H](CCCCN)NC(=O)[C@H](Cc4ccccc4)NC(=O)[C@@H](C)N)C(NC(=O)c4ccccc4)c4ccccc4)C(C)=C1C3(C)C)[C@]1(OC(C)=O)CO[C@@H]1C[C@@H]2O.Cl.Cl (stereo not given in full)	0.04 µg/mL	0.011 µg/mL	0.041 µg/mL	0.019 µg/mL	0.045 µg/mL	0.016 µg/mL	0.013 µg/mL
CC(=O)O[C@H]1C(=O)[C@@]2(C)[C@H]([C@H](OC(=O)c3ccccc3)[C@]3(O)C[C@H](OC(=O)[C@H](O)[C@@H](NC(=O)c4ccccc4)c4ccccc4)C(C)=C1C3(C)C)[C@]1(OC(C)=O)CO[C@@H]1C[C@@H]2O [PACLITAXEL]	< 0.003 µg/mL	< 0.003 µg/mL	< 0.003 µg/mL	0.01 µg/mL (≈ 11.7 nM)	< 0.003 µg/mL	< 0.003 µg/mL	< 0.003 µg/mL
